ABHD5-PLIN5 inh: blocks binding of human ABHD5 to perilipin-5 | inhibition, % at 4 µM | AID 602281 | Q00G26+Q8WTS1 | 360,000 compounds, 0.78% hits | Split G. princeps luciferase complementation, luminescence, 4 h;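 active = inhibition above the mean inhibition across every tested compound plus 3 SD, cut at about 22% in these data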
FN deposition inh: fibronectin deposition inhibition | AH1F fibroblasts, Alexa488-fibronectin deposition fluorescence, overnight | inhibition, % at 12.6 µM | 350,000 compounds, 0.086% hits;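 active = mean inhibition across replicates of 30% or more, regardless of how many single replicates reach that level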
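Material: AH1F fibroblast monolayer depositing Alexa488-labelled fibronectin into matrix / Amount: 10000 AH1F cells per well / Signal: fluorescence 485/525 nm / Medium: DMEM, 2% serum / Compound: single dose, pinned / Incubation: 1 h cell adhesion before compound, then overnight fibronectin incubation / Reagent: Alexa488-FN, 24 nM final / Read-out: inhibition of fibronectin deposition signal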
APOBEC3A inh: human APOBEC3A DNA deaminase inhibition. P31941. recombinant A3A, FAM/TAMRA ssDNA deamination fluorescence. inhibition, % at 20 µM. 330,000 compounds, 0.41% hits;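 active = at least 40% inhibition at 20 µM here, with at most 30% in a related deaminase screen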
Target sequence (P31941 whole entry, looked up): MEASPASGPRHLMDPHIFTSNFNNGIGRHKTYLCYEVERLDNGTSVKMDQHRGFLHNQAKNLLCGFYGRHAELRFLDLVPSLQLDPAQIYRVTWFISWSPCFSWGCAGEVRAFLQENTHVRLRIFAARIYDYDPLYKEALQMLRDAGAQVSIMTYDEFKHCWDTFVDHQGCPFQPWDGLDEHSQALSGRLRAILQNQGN
APOBEC3G inh: APOBEC3G (human) deaminase inhibition. recombinant A3G, ssDNA deamination FAM/TAMRA fluorescence. AID 493012. Q9HC16. 330,000 compounds, 0.28% hits. inhibition, % at 20 µM;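 active = inhibition of at least 40% at 20 µM, with no more than 30% in the related APOBEC3A deaminase screen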
Target sequence (Q9HC16 whole entry, looked up): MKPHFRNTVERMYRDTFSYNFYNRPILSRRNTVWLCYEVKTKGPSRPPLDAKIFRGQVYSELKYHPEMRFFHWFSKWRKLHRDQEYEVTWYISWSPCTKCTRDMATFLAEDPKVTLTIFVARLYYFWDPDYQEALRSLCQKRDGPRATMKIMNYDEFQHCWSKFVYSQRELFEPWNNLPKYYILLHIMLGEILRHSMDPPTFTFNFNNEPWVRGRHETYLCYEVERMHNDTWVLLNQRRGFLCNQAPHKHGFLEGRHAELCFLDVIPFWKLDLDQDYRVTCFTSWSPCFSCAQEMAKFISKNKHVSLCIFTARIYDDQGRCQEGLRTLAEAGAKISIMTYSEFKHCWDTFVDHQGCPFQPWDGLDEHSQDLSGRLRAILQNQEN
ABHD5 PLIN5 conf: ABHD5-PLIN5 interaction inhibition, confirmed; 2,200 compounds, 67% hits; biochemical ABHD5-PLIN5 interaction, luminescence; shares compounds with ABHD5-PLIN5 inh; inhibition, % at 4 µM; in the data active = inhibition above about 23%
HNF4 counter: HNF4 split-luciferase signal hit, counter-screen; shares compounds with ABHD5-PLIN5 inh; HNF4 dimerization, luminescence, biochemical; inhibition, % at 4 µM; 2,200 compounds, 77% hits;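 active = mean inhibition across replicate wells exceeding the computed hit threshold, cut at about 13% in these data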;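 also: light from luciferase halves that rejoin when HNF4 fusion proteins dimerize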
A number is an active result. Sampled rows, rich in hits. Any-hit rate of the full collection: about 1.2%.

Screening COc1ccc(NC(=O)/C=C/c2ccc(C)o2)cc1S(=O)(=O)N1CCOCC1 returned ABHD5-PLIN5 inh 23.1, FN deposition inh inactive, APOBEC3A inh inactive, APOBEC3G inh inactive, ABHD5 PLIN5 conf inactive and HNF4 counter 17.4.
For COc1ccc(NC(=O)N(C)C[C@@H]2Oc3ccc(NS(=O)(=O)c4ccc(Cl)cc4)cc3C(=O)N([C@H](C)CO)C[C@H]2C)cc1 the results were FN deposition inh inactive.
`CO[C@@H]1CN(C)C(=O)c2cc(NC(=O)CC(F)(F)F)ccc2OC[C@H](C)N(C(=O)C2CC2)C[C@@H]1C` gave FN deposition inh inactive.
`CCCN1C(=O)S/C(=C/c2ccc(N3CCOCC3)o2)C1=O` gave ABHD5-PLIN5 inh 82.7, FN deposition inh inactive, APOBEC3A inh inactive, APOBEC3G inh inactive, ABHD5 PLIN5 conf 32.0 and HNF4 counter 93.0.
CCN1CCN(c2ccc(S(=O)(=O)N3CCCCC3)cc2NC(=O)c2cccc(C)c2[N+](=O)[O-])CC1 was read as ABHD5-PLIN5 inh inactive, FN deposition inh inactive, APOBEC3A inh inactive and APOBEC3G inh inactive.
Screening COc1cccc(S(=O)(=O)N2C[C@@H](O)COC[C@H]3O[C@@H](CC(=O)NCCCN4CCOCC4)CC[C@@H]32)c1 returned FN deposition inh inactive.
CSc1nc(O)c(C(c2cccc([N+](=O)[O-])c2)c2c(O)nc(SC)[nH]c2=O)c(=O)[nH]1 was read as ABHD5-PLIN5 inh 25, FN deposition inh inactive, APOBEC3A inh inactive, APOBEC3G inh inactive, ABHD5 PLIN5 conf inactive and HNF4 counter 18.
Screening O=C1C(Cl)=C(N2CCOCC2)C(=O)N1c1ccccc1Cl returned ABHD5-PLIN5 inh 29.5, APOBEC3A inh inactive, APOBEC3G inh inactive, ABHD5 PLIN5 conf 59.5 and HNF4 counter 85.3.
`O=C(NCc1ccccc1)C(c1ccc(C(F)(F)F)cc1)n1c(=O)c(-c2ccco2)nc2ccccc21` (configuration not stated) gave ABHD5-PLIN5 inh 74, FN deposition inh inactive, ABHD5 PLIN5 conf 95 and HNF4 counter 44.
`CO[C@@H]1CN(C)C(=O)c2ccc(NC(=O)c3nc4ccccc4s3)cc2OC[C@@H](C)N(Cc2cncnc2)C[C@@H]1C` gave FN deposition inh inactive.
`O=C(C[C@@H]1CC[C@@H](NC(=O)c2ccncc2)[C@H](CO)O1)Nc1ccccc1` gave FN deposition inh inactive.
Screening Cc1noc(C)c1S(=O)(=O)N(C)C[C@@H]1Oc2ccc(NC(=O)CCCCCC(=O)Nc3ccccc3N)cc2CC(=O)N([C@H](C)CO)C[C@H]1C returned FN deposition inh inactive.
For CC=Cc1ccc2n(c1=O)C[C@H]1[C@H](CO)[C@@H](C(=O)NC3CCC3)N(C(=O)C3CCC3)[C@@H]21 (mixture of isomers) the results were FN deposition inh inactive.
For COc1cccc2cc(C(=O)NCc3ccco3)c(=O)oc12 the results were ABHD5-PLIN5 inh inactive, FN deposition inh inactive, APOBEC3A inh inactive and APOBEC3G inh inactive.
Screening C[C@@H]1CCCCO[C@@H](CN(C)Cc2ccccc2)[C@@H](C)CN([C@H](C)CO)C(=O)c2cc(NC(=O)CCCCCC(=O)Nc3ccccc3N)ccc2O1 returned FN deposition inh inactive.
For CC1(C)CC(=O)C2=C(C1)NC1=C(C(=O)c3ccccc31)C2c1ccccc1 (configuration not stated) the results were ABHD5-PLIN5 inh inactive, FN deposition inh inactive, APOBEC3A inh inactive and APOBEC3G inh inactive.
For Cc1ccc(C(=O)Nc2nc3ccccc3c(=O)s2)cc1 the results were ABHD5-PLIN5 inh 28.7, FN deposition inh inactive, APOBEC3A inh inactive, APOBEC3G inh inactive, ABHD5 PLIN5 conf inactive and HNF4 counter inactive.
Screening Cn1nnnc1Sc1ncnc2scc(-c3ccc[nH]3)c12 returned ABHD5-PLIN5 inh 42, FN deposition inh inactive, APOBEC3A inh inactive, APOBEC3G inh inactive, ABHD5 PLIN5 conf 40 and HNF4 counter 37.
`Cc1ccc(S/C=C\C(=O)c2ccccc2)cc1` gave ABHD5-PLIN5 inh 31.1, APOBEC3A inh inactive, APOBEC3G inh inactive, ABHD5 PLIN5 conf 48.1 and HNF4 counter 32.8.
COc1ccccc1-c1cc(SC)c(C#N)c(=O)o1 was read as ABHD5-PLIN5 inh 66.7, FN deposition inh inactive, APOBEC3A inh inactive, APOBEC3G inh inactive, ABHD5 PLIN5 conf 89.2 and HNF4 counter 92.6.
For Cc1cccc2sc(N(CCCN(C)C)C(=O)c3ccc(Cl)s3)nc12 the results were ABHD5-PLIN5 inh 25.3, FN deposition inh inactive, APOBEC3A inh inactive, APOBEC3G inh inactive, ABHD5 PLIN5 conf inactive and HNF4 counter inactive.
For COc1nc(NC(C)C)nc(N(C#N)CN2C(=O)c3ccccc3S2(=O)=O)n1 the results were ABHD5-PLIN5 inh 26.4, FN deposition inh inactive, APOBEC3A inh inactive, APOBEC3G inh inactive, ABHD5 PLIN5 conf 28.9 and HNF4 counter 26.0.
Screening C=C1C(=O)C23C(O)C1CCC2C12CCCC(C)(COC(C)=O)C1C(O)C3(O)OC2 (configuration not stated) returned ABHD5-PLIN5 inh 90.5, FN deposition inh inactive, ABHD5 PLIN5 conf 92.5 and HNF4 counter 112.6.
`O=S(=O)(c1ccccc1)N1CCN(Cc2c(O)ccc3ccccc23)CC1` gave ABHD5-PLIN5 inh 28, FN deposition inh inactive, APOBEC3A inh inactive, APOBEC3G inh inactive, ABHD5 PLIN5 conf 39 and HNF4 counter 81.
For O=C(NC1CCCCC1)N1CC(=O)N2[C@@H](CO)[C@@H](c3ccc(-c4cccnc4)cc3)[C@@H]2C1 the results were FN deposition inh inactive.
CC(C)(C)NC(=O)C(c1ccc(C(F)(F)F)cc1)n1c(=O)c(-c2ccco2)nc2ccccc21 (configuration not stated) was read as ABHD5-PLIN5 inh 60, FN deposition inh inactive, ABHD5 PLIN5 conf 87 and HNF4 counter 38.
Screening CCCNC(=O)C[C@@H]1CC[C@H]2[C@@H](COc3ccc(NC(=O)CC)cc3C(=O)N2C)O1 returned FN deposition inh inactive.
Screening Cc1ccc(SCC2=NN(c3nc(C)cc(C)n3)C(=O)C2)cc1 returned ABHD5-PLIN5 inh inactive, APOBEC3A inh inactive and APOBEC3G inh inactive.
Cc1ccc(NC(=O)c2cc(N3C(=O)C=CC3=O)ccc2N2CCOCC2)cc1 was read as ABHD5-PLIN5 inh 29.4, FN deposition inh inactive, ABHD5 PLIN5 conf 51.0 and HNF4 counter 98.2.
`CCOC(=O)C1=C(C)NC(C)=C(C(=O)OCC)C1C(=O)OCC(N)=O` gave ABHD5-PLIN5 inh inactive, FN deposition inh inactive, APOBEC3A inh inactive and APOBEC3G inh inactive.
Screening CC1(C)S[C@@H]2[C@H](NC(=O)[C@H](N)c3ccc(O)cc3)C(=O)N2[C@H]1C(=O)O returned ABHD5-PLIN5 inh inactive, FN deposition inh inactive, APOBEC3A inh inactive and APOBEC3G inh inactive.
For CCn1c(SCC(=O)OC)nc2sc3c(c2c1=O)CCC3 the results were ABHD5-PLIN5 inh inactive, APOBEC3A inh inactive and APOBEC3G inh inactive.
Screening CC(C)(C)NC(=O)C(c1ccccc1)n1c(=O)c(-c2ccccc2)nc2ccccc21 (configuration not stated) returned ABHD5-PLIN5 inh inactive and FN deposition inh inactive.

High-throughput results: PubChem, several laboratories
